Experimental data: ChEMBL document CHEMBL4387759, “Discovery of novel N-methyl carbazole tethered rhodanine derivatives as direct inhibitors of Mycobacterium tuberculosis InhA” (Bioorg Med Chem Lett, 2019)
≈ marks a conversion by molar mass, not a printed value.

Assays:
[1] = system: Vero; experiment: Cytotoxicity against African green monkey Vero cells measured after 72 hrs by MTS-PMS assay; assay type: cell-based; settings: Chlorocebus sabaeus
Procedure, shortened: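 Cells exposed 72 h; viability read with a non-radioactive cell proliferation assay; IC50 determined.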

[2] = system: Mycobacterium tuberculosis; experiment: Antimycobacterial activity against Mycobacterium tuberculosis H37Rv incubated for 5 days under aerobic condition by fluorescence assay; assay type: functional, organism-based; settings: 120 h
Procedure, shortened: (§1)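 M. tuberculosis H37Rv grown aerobically; dual read-out assay (OD590 plus fluorescence); MIC and IC50 values reported; run at IDRI under NIAID screening programme.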

[3] = Selectivity index, ratio of IC50 for African green monkey Vero cells to IC50 for Mycobacterium tuberculosis H37Rv; assay type: toxicity; settings: read-out: Ratio IC50
Procedure, shortened: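 Ratio of cytotoxicity IC50 to H37Rv IC50; not calculated where H37Rv IC50 >100.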

[4] = system: Mycobacterium tuberculosis; experiment: Antimycobacterial activity against Mycobacterium tuberculosis H37Rv; assay type: functional; procedure, shortened: as §1
[5] = target: T1, Enoyl-[acyl-carrier-protein] reductase [NADH] (Mycobacterium tuberculosis) (UniProt P9WGR1); experiment: Inhibition of Mycobacterium tuberculosis InhA at 5 uM using DDCoA as substrate relative to control
T1 sequence (whole entry): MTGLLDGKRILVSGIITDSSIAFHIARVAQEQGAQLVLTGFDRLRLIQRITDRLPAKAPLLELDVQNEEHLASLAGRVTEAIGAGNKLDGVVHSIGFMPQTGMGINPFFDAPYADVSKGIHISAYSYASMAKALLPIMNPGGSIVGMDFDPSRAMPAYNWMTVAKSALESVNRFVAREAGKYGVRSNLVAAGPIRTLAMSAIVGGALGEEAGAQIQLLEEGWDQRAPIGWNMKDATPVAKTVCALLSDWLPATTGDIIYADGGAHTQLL
Procedure, shortened: (§2)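 InhA enzyme assay run in triplicate with 2-trans-dodecenoyl-CoA as substrate analogue; inhibition followed as NADH oxidation to NAD+ at 340 nm. Compounds screened at 50 μM, selected ones also at 5 μM; IC50 from 4-parameter curve fit; GEQ as reference inhibitor.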

[6] = target: T2, Enoyl-[acyl-carrier-protein] reductase [NADH] (Mycobacterium tuberculosis, UniProt P9WGR1); experiment: Inhibition of Mycobacterium tuberculosis InhA using DDCoA as substrate; procedure, shortened: as §2
T2 sequence (P9WGR1 whole entry): T1 sequence (whole entry)

Structure (SMILES)	IC50 [1] [µM]	MIC [2] [µM]	selectivity ratio [3]	IC50 [2] [µM]	MIC [4] [µM]	inhibition [5] [%]	IC50 [6] [µM]
Cn1c2ccccc2c2cc(/C=C3\SC(=S)N(c4ccc(Cl)cc4)C3=O)ccc21	213	> 100	–	–	–	–	–
COc1cccc(N2C(=O)/C(=C/c3ccc4c(c3)c3ccccc3n4C)SC2=S)c1	235	> 100	–	–	–	–	–
Cn1c2ccccc2c2cc(/C=C3\SC(=S)N(c4ccccc4)C3=O)ccc21	240	> 100	3.2	75	–	–	–
Cc1cc(=O)oc2cc(N3C(=O)/C(=C/c4ccc5c(c4)c4ccccc4n5C)SC3=S)ccc12	296	20 (≈ 9.65 µg/mL)	14.8	20	–	–	–
Cn1c2ccccc2c2cc(/C=C3\SC(=S)N(c4nnc(-c5ccc(Br)cc5)s4)C3=O)ccc21	165	> 100	–	–	–	–	–
O=C(c1ccc2[nH]ccc2c1)N1CCN(C2c3ccccc3-c3ccccc32)CC1	–	> 50	–	–	–	–	–
COc1ccc(-c2csc(N/N=C/c3ccc4c(c3)c3ccccc3n4C)n2)cc1OC	–	–	–	–	21 (≈ 9.29 µg/mL)	–	–
Cn1c2ccccc2c2cc(/C=C3\SC(=S)N(c4nnc(-c5ccccc5Cl)s4)C3=O)ccc21	239	> 100	–	–	–	–	–
Cn1c2ccccc2c2cc(/C=C3\SC(=S)N(c4cccc(O)c4)C3=O)ccc21	289	> 100	11.6	25	–	10	–
Cc1cc(=O)[nH]c2cc(N3C(=O)/C(=C/c4ccc5c(c4)c4ccccc4n5C)SC3=S)ccc12	277	> 100	–	–	–	–	–
Cn1c2ccccc2c2cc(/C=C3\SC(=S)N(c4ccc(C(=O)O)cc4)C3=O)ccc21	263	> 100	–	–	–	54	2.82
Cn1c2ccccc2c2cc(/C=C3\SC(=S)N(c4nnc(-c5cccc(Cl)c5)s4)C3=O)ccc21	193	> 100	–	–	–	–	–
Cn1c2ccccc2c2cc(/C=C3\SC(=S)N(c4nnc(-c5ccccc5F)s4)C3=O)ccc21	208	> 100	–	–	–	–	–
Cn1c2ccccc2c2cc(/C=C3\SC(=S)N(c4cc(C(=O)O)cc(C(=O)O)c4)C3=O)ccc21	210	> 100	–	–	–	12	–
COc1ccc(N2C(=O)/C(=C/c3ccc4c(c3)c3ccccc3n4C)SC2=S)cc1OC	261	50 (≈ 23 µg/mL)	5.2	50	–	–	–
COC(=O)c1ccc(N2C(=O)/C(=C/c3ccc4c(c3)c3ccccc3n4C)SC2=S)cc1	222	> 100	–	–	–	–	–
COc1cc(N2C(=O)/C(=C/c3ccc4c(c3)c3ccccc3n4C)SC2=S)cc(OC)c1OC	185	> 100	–	–	–	–	–
Cn1c2ccccc2c2cc(/C=C3\SC(=S)N(c4cccc(C(F)(F)F)c4)C3=O)ccc21	167	> 100	–	–	–	–	–
COc1ccc(-c2nnc(N3C(=O)/C(=C/c4ccc5c(c4)c4ccccc4n5C)SC3=S)s2)cc1	258	> 100	–	–	–	–	–
Cn1c2ccccc2c2cc(/C=C3\SC(=S)N(c4nnc(-c5ccc(Cl)cc5)s4)C3=O)ccc21	245	> 100	–	–	–	–	–
